# Source: PubChem BioAssay
# Only some compounds are listed: those with a hit (about 4.1% of all), similar ones and a draw of the others.
# H9c2 TAG inh: triacylglycerol accumulation inhibition. H9c2 cells, Nile Red lipid (TAG) fluorescence; cells loaded with 200 µM oleic acid. inhibition, % at 12.5 µM. 0.66% of 230,000 active. AID 651582;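 active = pattern-corrected inhibition of lipid staining of at least 50% with the nuclear-stain viability signal not falling by more than 50%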;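 note: 0% = DMSO wells and 100% = triacsin C control wells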
# Efflux pump inh: antifungal efflux pump inhibition, Nile Red retention; 0.44% of 330,000 active; inhibition, % at 10 µM; S. cerevisiae Candida pump triplex; AID 485275;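 active = plate passing quality check with inhibition over a set limit, or well fluorescence over plate mean plus 4 SD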;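 note: Nile Red retained in pooled yeast measured as flow cytometry median fluorescence; 0% = buffer negative control and 100% = Enniatin B positive control; higher means more Nile Red kept so more efflux inhibition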
# SMARCA2 act: increases SMARCA2 function in MMTV reporter cells | MG213 cells, MMTV-luciferase reporter, dexamethasone, overnight | activation, % at 9.1 µM | 1% of 370,000 active | AID 652017; in the data active = activation above about 7.8%;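 note: 0% = vehicle wells and 100% = reference activator wells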
# Tb MetRS inh: Trypanosoma brucei MetRS inhibition; inhibition, % at 11.9 µM; AID 624268; purified T. brucei MetRS, ATP depletion, Kinase-Glo luminescence; 0.4% of 360,000 active;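 active = inhibition above a per-plate cutoff of the control wells' mean inhibition plus 3 SD, cut at about 5.5% in these data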;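 note: 0% = DMSO wells median and 100% = median of wells with control inhibitor compound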
#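 Test system – parasite MetRS enzyme · Reagent – substrates ATP, L-methionine and bulk Escherichia coli tRNA · Doses – 11.9 µM compound single dose, 0.9% DMSO · Times – 15 min enzyme-compound preincubation, 2 h reaction, 10 min detection, 25 °C · Signal – Kinase-Glo luminescence, ATP depletion format · Controls – DMSO-only wells as low control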
# AHR act: activators of human aryl hydrocarbon receptor. activation, % at 5 µM. AHR-responsive luciferase reporter cells, luminescence. 2.5% of 320,000 active; in the data active = activation above about 47%;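 note: 0% = vehicle wells and 100% = reference agonist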
# Target sequence (P35869 whole entry, looked up): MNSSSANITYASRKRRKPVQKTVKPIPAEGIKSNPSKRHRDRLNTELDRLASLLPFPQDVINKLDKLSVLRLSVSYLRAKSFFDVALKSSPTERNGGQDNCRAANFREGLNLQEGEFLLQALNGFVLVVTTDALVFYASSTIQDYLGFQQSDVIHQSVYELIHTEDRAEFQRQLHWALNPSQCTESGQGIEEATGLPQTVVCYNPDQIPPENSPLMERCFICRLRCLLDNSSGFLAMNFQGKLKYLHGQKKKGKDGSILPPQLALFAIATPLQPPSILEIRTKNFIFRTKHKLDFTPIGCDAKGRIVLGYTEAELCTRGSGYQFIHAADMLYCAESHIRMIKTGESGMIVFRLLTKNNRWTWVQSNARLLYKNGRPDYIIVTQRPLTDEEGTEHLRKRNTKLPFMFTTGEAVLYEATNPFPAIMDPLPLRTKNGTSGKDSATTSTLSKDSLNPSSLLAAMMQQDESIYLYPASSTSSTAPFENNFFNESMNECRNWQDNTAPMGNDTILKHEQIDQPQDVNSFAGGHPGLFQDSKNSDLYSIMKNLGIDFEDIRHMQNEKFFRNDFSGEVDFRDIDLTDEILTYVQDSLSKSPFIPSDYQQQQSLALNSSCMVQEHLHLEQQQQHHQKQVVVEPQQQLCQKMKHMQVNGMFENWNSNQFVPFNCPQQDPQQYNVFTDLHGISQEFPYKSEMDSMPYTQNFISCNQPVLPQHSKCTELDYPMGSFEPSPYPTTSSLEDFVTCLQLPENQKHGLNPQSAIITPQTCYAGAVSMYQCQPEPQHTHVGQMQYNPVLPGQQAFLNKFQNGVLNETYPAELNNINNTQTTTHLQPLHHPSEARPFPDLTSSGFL
# SMARCA2 act conf: confirmation of SMARCA2 (BRM) function activators; activation, % at 9.1 µM; 30% of 3,500 active; MG213 cells, MMTV-luciferase with dexamethasone, luminescence, overnight; MG213 cells expressing E1A, Rb sequestered; DMSO wells 0%, reference activator 100%; AID 652260; shares compounds with SMARCA2 act;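 active = activation above its plate's cutoff, the mean activation of tested wells plus 3 SD, cut at about 7.9% in these data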
# GAL4-VP16 Luc: counter-screen for SMARCA2 activators: GAL4-VP16 luciferase reporter activation. shares compounds with SMARCA2 act. 41% of 3,500 active. activation, % at 9.1 µM. HEK293 GAL4-VP16 pG5luc reporter, luciferase luminescence; scaled: DMSO wells 0%, SAHA wells 100%;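 active = activation above the solvent-only control well mean plus 3 SD, averaged across control plates, cut at about 5.2% in these data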
# An asterisk follows results filed as active; . = no result given.
SMILES,H9c2 TAG inh,Efflux pump inh,SMARCA2 act,Tb MetRS inh,AHR act,SMARCA2 act conf,GAL4-VP16 Luc
COc1ccc(C2=Nn3c(nnc3-c3ccncc3)SC2)cc1OC,.,0,8.6*,0,24,3,4
Cc1cc(O)ccc1Nc1cc(-c2cccc(N(C)C)c2)ncn1,-10,.,11*,0,.,11*,11*
C=CCn1cnc2c(c1=O)c1nc3ccccc3nc1n2/N=C/c1cccc(OC)c1OC,.,0,8.2*,0,-4,-4,4
COc1ccc(CNC(=O)c2ccc(S(=O)(=O)N3CCOCC3)cc2)cc1,-6,.,4,0,.,.,.
CCC(=O)NC1=C(Nc2ccc(N)cc2)C(=O)c2ccccc2C1=O,.,0,9.0*,-1,55*,8,11*
COC(=O)[C@]12C[C@H](CC(=O)NCc3cccs3)C(=O)N(Cc3cccc4ccccc34)C1=C[C@H](COCc1ccccc1)O[C@@H]2C,.,.,-2,.,.,.,.
CCS(=O)(=O)N1Cc2ccccc2CC1C(=O)Nc1ccc(F)c(F)c1 (stereo not drawn),.,0,15*,0,1,8,4
Cc1nc(C(=O)Nc2ccccc2)sc1C1(C)CC(c2cccnc2)=NO1 (stereo not drawn),.,.,1,0,12,.,.
Cc1ccc(Cn2c(=S)[nH]c3ccc(N4CCOCC4)cc3c2=O)o1,-11,0,2,2,0,.,.
Cc1c(NC(=O)C2CCCO2)cccc1[N+](=O)[O-] (stereo not drawn),.,0,9.5*,0,-4,2,0
Brc1cnc2nc(SC/C=C/c3ccccc3)[nH]c2c1,-8,0,0,-1,3,.,.
O=C(NC(=S)Nc1ccc(Br)cn1)c1cccnc1,-3,0,8.3*,-1,3,9.8*,0
O=C(NC1CCCCC1)c1ccc(-c2ccccc2[N+](=O)[O-])o1,-6,0,11*,-1,59*,8.7*,12*
COCC(=O)N(Cc1ccccc1)c1ccccc1C(=O)Nc1cc(OC)ccc1OC,.,.,-6,.,.,.,.
Cc1cc(/C(N)=N/OC(=O)c2cccc(Cl)c2)no1,-7,0,13*,-1,38,4,1
O=C(Oc1c(CN2CCOCC2)cc(Cl)c2cccnc12)c1ccccc1,83,0,35*,-1,3,11*,-2
O=C(c1cccc([N+](=O)[O-])c1)N(c1ccccn1)c1ccccn1,.,0,8.0*,0,15,0,1
COc1ccc(Cc2nnc(NC(C)=O)s2)cc1,14,0,-2,0,1,.,.
CCc1ccccc1NC(=O)C1CCC(=O)N(c2ccc(OC)cc2)C1c1ccc(OC)cc1 (stereo not drawn),.,.,9.6*,.,.,-1,0
O=C(Nc1ccccc1)N1c2ccccc2SC1c1ccco1 (stereo not drawn),.,.,-4,.,.,.,.
CC(=O)Nc1ccc(C(=O)NNC(=O)c2ccccc2-n2cccc2)cc1,-3,0,2,1,0,.,.
COc1ccc(CN2C(=O)N3Cc4ccccc4C3CS2(=O)=O)cc1 (stereo not drawn),.,.,-1,.,.,.,.
CC(=NO)c1ccc2c(c1)Cc1cc([N+](=O)[O-])ccc1-2,5,.,12*,0,.,8,5
CC(COc1cc(F)cc(C#N)c1)CN1CCC(C(O)(c2ccccc2)c2ccccc2)CC1 (stereo not drawn),.,.,-5,.,.,.,.
Cc1ccccc1CN1CCCCC(NC(=O)c2ccc(Br)cc2)C1=O (stereo not drawn),.,.,-4,.,.,.,.
SMILES,H9c2 TAG inh,Efflux pump inh,SMARCA2 act,Tb MetRS inh,AHR act,SMARCA2 act conf,GAL4-VP16 Luc
O=S1(=O)c2c(cccc2N2CCC[C@@H]2CO)O[C@H]2CCN1C2,.,.,-2,.,.,.,.
COc1ccc(-n2sc3ccccc3c2=O)cc1,32,.,13*,0,.,15*,3
CCc1ccccc1-n1ncc(C(=O)Nc2ccc(OC)cc2)c1C,3,.,8.0*,0,.,5,12*
COC(=O)c1nn(-c2ccc3c(c2)OCO3)cc1O,.,0,9.0*,-1,8,13*,11*
O=C(N/N=C/c1ccco1)Nc1ccccc1,.,0,10*,0,9,3,14*
COc1ccc2cc3cc(C(=O)N4CCCC(C)C4)oc3nc2c1 (stereo not drawn),.,0,8.8*,1,8,3,9.2*
C=CCN=C1NC(c2cccc(F)c2)C(C(=O)OC)=C(C)N1Cc1cccc(C(F)(F)F)c1 (stereo not drawn),.,.,-3,.,.,.,.
COc1ccc(C2CC(=O)c3ccccc3O2)cc1 (stereo not drawn),-85,0,8.6*,0,-4,8,3
COc1ccc([N+](=O)[O-])cc1NC(=O)CSc1ncccn1,.,0,0,0,6,.,.
O=C(Nc1ccc(CN2CCOCC2)cc1)c1cccs1,.,-1,8.5*,0,6,6,5
Cc1nn(Cc2ccccc2Cl)c2sc(C(=O)NC(C)(C)C)cc12,.,0,1,1,15,.,.
COC(=O)N[C@H](C(=O)N[C@@H](Cc1ccccc1)[C@@H](O)CN(Cc1ccc(-c2ccccn2)cc1)NC(=O)[C@@H](NC(=O)OC)C(C)(C)C)C(C)(C)C,.,.,-6,.,.,.,.
c1ccc2c(c1)COc1c3cc4c(cc3nn1-2)OCO4,16,.,9.5*,-1,.,15*,11*
O=C(C(=O)N1CCC(CNS(=O)(=O)Cc2ccccc2)CC1)c1cccs1,.,.,-4,.,.,.,.
Cc1ccccc1Cn1cc(NC(=O)c2cc(-c3cccs3)on2)cn1,.,0,-4,0,14,.,.
